pA2, pKB and logP data for 19 compounds are collected here from ChEMBL document CHEMBL1125052, “Synthesis and in vitro LTD4 antagonist activity of bicyclic and monocyclic cyclopentylurethane and cyclopentylacetamide N-arylsulfonyl amides” (J Med Chem, 1990).

System in one data set: not listed separately
The data set can be described thus: Antagonist activity was determined. The class given is functional.
Settings: not given
The procedure, abridged: (§1)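 Guinea pig tracheal spirals, each trachea split into two sections for paired experiments, in 10-mL baths of modified Krebs' buffer at 37 °C gassed with 95% O2/5% CO2. Resting tension was 2 g, with 60 min stabilization. Responses were expressed relative to carbachol (30 μM). Test compound was preincubated 30 min before cumulative LTE4 log-increment curves; paired controls received vehicle. EC50 was obtained by linear regression and KB = [antagonist]/(dose ratio − 1).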
The compound `COc1cc(C(=O)NS(=O)(=O)c2ccccc2)ccc1Cn1ncc2ccc(NC(=O)OC3CCCC3)cc21` [ICI-198615] returned a pA2 of 10.1.

The target in another data set is T1, Cysteinyl leukotriene receptor 1 (Cavia porcellus) (UniProt Q2NNR5).
T1 sequence (whole entry): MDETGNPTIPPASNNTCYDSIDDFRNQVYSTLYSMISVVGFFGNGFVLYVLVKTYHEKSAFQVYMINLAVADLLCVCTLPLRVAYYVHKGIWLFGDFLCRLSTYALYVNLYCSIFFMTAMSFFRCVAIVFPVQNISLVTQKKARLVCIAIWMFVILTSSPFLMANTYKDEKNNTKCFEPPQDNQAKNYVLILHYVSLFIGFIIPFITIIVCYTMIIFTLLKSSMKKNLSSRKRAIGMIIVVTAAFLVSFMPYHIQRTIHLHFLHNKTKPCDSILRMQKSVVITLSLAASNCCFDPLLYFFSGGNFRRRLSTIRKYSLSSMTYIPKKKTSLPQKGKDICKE
As to the kind of experiment: Negative logarithm of molar dissociation constant on guinea pig trachea at LTD4 receptor, when LTE4 is used as agonist. The class given is functional.
Settings: not given
The procedure, abridged:
as §1
With `COc1cc(C(=O)NS(=O)(=O)c2ccccc2C)ccc1CN1CCOc2ccc(NC(=O)CC3CCCC3)cc21`, the pKB amounted to 9.68. The same measure, in the same setting: for `COc1cc(C(=O)NS(=O)(=O)c2ccccc2)ccc1Cc1nn(C)c2ccc(NC(=O)OC3CCCC3)cc12` the value was 10.3.

The target in a further data set is T1, Cysteinyl leukotriene receptor 1 (Cavia porcellus). The data set can be described thus: Negative logarithm of molar dissociation constant on guinea pig trachea at Cysteinyl leukotriene D4 receptor, when LTE4 is used as agonist. The class given is functional.
Settings: not given
The procedure, abridged: as §1
In the case of `COc1cc(C(=O)NS(=O)(=O)c2ccccc2)ccc1COc1cccc(NC(=O)OC2CCCC2)c1`, the negative logarithm of the KB (pKB) worked out at 7.14. Regarding `COc1cc(C(=O)NS(=O)(=O)c2ccccc2Cl)ccc1Cc1csc2ccc(NC(=O)CC3CCCC3)cc12`, the pKB stood at 9.6. On the same count and under the same terms, the value for `CNc1ccc(NC(=O)OC2CCCC2)cc1C(=O)Cc1ccc(C(=O)NS(=O)(=O)c2ccccc2C)cc1OC` was 9.07; that for `COc1cc(C(=O)NS(=O)(=O)c2ccccc2)ccc1Cn1nnc2ccc(NC(=O)CC3CCCC3)cc21` was 9.86; that for `COc1cc(C(=O)NS(=O)(=O)c2ccccc2C)ccc1Cc1csc2ccc(NC(=O)CC3CCCC3)cc12` was 9.25. Still for that read-out and setting: for `COc1cc(C(=O)NS(=O)(=O)c2ccccc2)ccc1CN1CCc2ccc(NC(=O)CC3CCCC3)cc21` the value was 9.11; for `COc1cc(C(=O)NS(=O)(=O)c2ccccc2)ccc1CN1CCOc2ccc(NC(=O)CC3CCCC3)cc21`, 9.1; for `COc1cc(C(=O)NS(=O)(=O)c2ccccc2)ccc1CN1CCOc2ccc(NC(=O)OC3CCCC3)cc21`, 9.02. The same measure, in the same setting: for `COc1cc(C(=O)NS(=O)(=O)c2ccccc2)ccc1Cn1cnc2ccc(NC(=O)CC3CCCC3)cc21` the value was 9.22; for `COc1cc(C(=O)NS(=O)(=O)c2ccccc2)ccc1Cc1csc2ccc(NC(=O)OC3CCCC3)cc12`, 9.31. Take `COc1cc(C(=O)NS(=O)(=O)c2ccccc2)ccc1Cn1cnc2ccc(NC(=O)OC3CCCC3)cc21`: the negative-log KB (pKB) was 9.2.

System in another data set: not listed separately
The data set can be described thus: Partition coefficient (logP). Conditions: octanol/water. The class given is physicochemical.
For `Cn1ccc2ccccc21`, the lipophilicity (logP) stood at 2.72. As for `c1ccc2sccc2c1` [BENZOTHIOPHENE], the log partition coefficient (logP) was found to be 3.09. The same measure, in the same setting: the value for `c1ccc2[nH]ncc2c1` [INDAZOLE] was 1.82. On the same count and under the same terms, for `c1ccc2[nH]nnc2c1` [BENZOTRIAZOLE] the value was 1.34; for `c1ccc2[nH]cnc2c1` [BENZIMIDAZOLE], 1.2.
